This is an account of results in ChEMBL document CHEMBL1782010, “Synthesis and evaluation of quinoxaline derivatives as potential influenza NS1A protein inhibitors” (Bioorg Med Chem Lett, 2011).

Usually inhibition stands for the relative decrease from the control value, in per cent. By IC50 is commonly meant the point on the concentration scale where inhibition reaches its midpoint. A low value points to greater potency in that assay.

Active and inactive are the calls of the source. No cut-off for these calls is given here.

Test [1] has as its system Nucleic Acid. The experiment in a line: Binding affinity to double strand RNA assessed as denaturation of double strand RNA to single strand RNA at 50 uM after 1 hr by fluorescence polarization assay. It is filed as nucleic-acid assay. The essentials:
(§1)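 Counter-screen of FAM-dsRNA alone, with no NS1A target, by an analogous fluorescence polarization assay at 50 μM compound. Reported as % intercalation: a positive sign means intercalation into the dsRNA, a negative sign means denaturation of the dsRNA to single strands. Duplicates averaged.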
(In fluorescence polarisation assays a small probe gives low polarisation when free and higher when bound to something large.)

Test [2] relates to Influenza A virus (A/udorn/1972(H3N2)). In words: Inhibition of Influenza A/Udorn/72/H3N2 full length GST-tagged NS1A/FAM-double strand RNA-interaction at 50 uM after 1 hr by fluorescence polarization assay. An outline of the steps:
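Fluorescence polarization: carboxyfluorescein-labelled dsRNA (FAM-dsRNA) probe binds NS1A protein, which raises polarization. Disruption of binding read at 50 μM compound and reported as % binding. Run in duplicate; values averaged.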

The test system of test [3] is Nucleic Acid. The experiment in a line: Binding affinity to double strand RNA assessed as compound intercalation to double strand RNA at 50 uM after 1 hr by fluorescence polarization assay. It is filed as nucleic-acid assay. An outline of the steps: as §1
A short description of test [4]: Inhibition of Influenza A/Udorn/72/H3N2 full length GST-tagged NS1A/FAM-dsRNA-interaction after 1 hr by fluorescence polarization assay. Details: species or system Influenza A virus (A/udorn/1972(H3N2)). The essentials:
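Dose-dependent version of the FAM-dsRNA/NS1A fluorescence polarization binding assay. The rise in polarization on probe binding to NS1A gives the read-out, and IC50 is taken from the dose-response. Run in duplicate; values averaged.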

Test [5] has as its system Influenza A virus. The experiment in a line: Antiviral activity against Influenza A/Udorn/72 virus infected in MDCK cells assessed as reduction of plaque forming unit at 60 uM treated 1 hr after infection measured after 36 hrs by plaque assay. The conditions noted are these: Influenza A virus (A/udorn/1972(H3N2)). It is filed as functional, organism-based. The essentials: (§2)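 MDCK cells infected with influenza A/Udorn/72, either at MOI 5 (single-cycle growth) or at MOI 0.001 (multiple-cycle growth). After 1 h infection, growth medium containing compound diluted in DMSO was added; control received 0.1% DMSO. Virus yield was followed over time as growth curves.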

The test system of test [6] is Influenza A virus. The experiment in a line: Antiviral activity against Influenza A/Udorn/72 virus infected in MDCK cells assessed as inhibition of viral growth at 30 uM treated 1 hr after infection measured up to 15 hrs by plaque assay relative to control. Type of test: functional, Influenza A virus (A/udorn/1972(H3N2)). The essentials: as §2

For `O=C(O)c1ccc2nc(-c3ccc4c(c3)OCO4)c(-c3ccc4c(c3)OCO4)nc2c1`, in test [1], the Activity is -4.8%. Besides, the inhibition in test [2] was 23.2%.
As to `Oc1ccc(-c2nc3ccc(O)cc3nc2-c2ccc(O)cc2)cc1`, in test [3], the Activity worked out at 29.5%. For the same molecule, the inhibition in test [2] was determined as 38.8%.
Regarding `COc1cccc(-c2nc3ccc(C(=O)O)cc3nc2-c2cccc(OC)c2)c1`, the Activity in test [1] is -4.4%. Further, the inhibition in test [2] was 9.1%.
Regarding `c1ccc2nc(-c3ccc4c(c3)OCO4)c(-c3ccc4c(c3)OCO4)nc2c1`, the Activity in test [3] was 7.9%. The inhibition in test [2] stood at 1.5%.
As to `O=C(O)c1ccc2nc(-c3ccccn3)c(-c3ccccn3)nc2c1`, in test [3], the Activity worked out at 2.9%. Also, in test [2], the inhibition stood at 15.7%.
`O=C(NCc1ccco1)c1ccc2nc(-c3ccco3)c(-c3ccco3)nc2c1` registered an IC50 in test [4] of 3.5 µM. Moreover, the outcome in test [5] was inactive. Also, in test [3], the Activity stood at 5.9%. Besides, in test [6], the “fold change (FC)” value was 10. The inhibition in test [2] worked out at 79.5%.
Take `COc1ccc(-c2nc3ccc(C(=O)O)cc3nc2-c2ccc(OC)cc2)cc1`: the Activity in test [1] was -4.8%. Further, the inhibition in test [2] was found to be 4.5%.
For the molecule `COc1ccc(-c2nc3ccccc3nc2-c2ccc(OC)cc2)cc1`, in test [3], the Activity amounted to 1.4%. Besides, in test [2], the inhibition is 0.5%.
For `O=[N+]([O-])c1ccc2nc(-c3ccc4c(c3)OCO4)c(-c3ccc4c(c3)OCO4)nc2c1`, in that order: 24.4% and 56.6%.
With `O=C(O[C@@H]1Cc2c(O)cc(O)cc2O[C@@H]1c1cc(O)c(O)c(O)c1)c1cc(O)c(O)c(O)c1`, in test [2], the inhibition is 89%.
Take `COC(=O)c1ccc2nc(-c3ccco3)c(-c3ccco3)nc2c1`: half-maximal inhibition in test [4] (IC50) was put at 74.8 µM. Besides, the Activity in test [1] is -12.3%. In test [2], the inhibition was found to be 76%.
Take `COC(=O)CNC(=O)c1ccc2nc(-c3ccco3)c(-c3ccco3)nc2c1`: the Activity in test [1] is -27.9%. The inhibition in test [2] came out at 26.7%.
As to `O=C(NCc1ccccc1F)c1ccc2nc(-c3ccco3)c(-c3ccco3)nc2c1`, the Activity in test [1] is -11.3%. For the same molecule, the inhibition in test [2] was determined as 11.6%.
`O=C(NCc1ccccn1)c1ccc2nc(-c3ccco3)c(-c3ccco3)nc2c1`: 43.3 µM corresponded to half-maximal inhibition in test [4] (IC50). In addition, in test [1], the Activity was -9.6%. In test [2], the inhibition was found to be 64.7%.
As for `O=C(O)c1ccc2nc(-c3ccco3)c(-c3ccco3)nc2c1`, in test [3], the Activity turned out to be 5.8%. The inhibition in test [2] turned out to be 60.9%.
`COc1ccccc1-c1nc2ccccc2nc1-c1ccccc1OC`: in test [1], the Activity is -6.7%. The inhibition in test [2] was determined as 5%.
The like results for `O=C(NCc1cccs1)c1ccc2nc(-c3ccco3)c(-c3ccco3)nc2c1` were, in that order, -10.5% and 8.2%.
Turning to `COc1ccc(CNC(=O)c2ccc3nc(-c4ccco4)c(-c4ccco4)nc3c2)cc1`, the Activity in test [3] is 7.6%. In test [2], the inhibition was 44%.
For the molecule `COc1cccc(CNC(=O)c2ccc3nc(-c4ccco4)c(-c4ccco4)nc3c2)c1`, the IC50 in test [4] is 6.2 µM. In addition, the Activity in test [3] came to 4.5%. Besides, the inhibition in test [2] is 74%.
`Oc1ccccc1-c1nc2ccccc2nc1-c1ccccc1O`: the Activity in test [3] was -1%. Moreover, in test [2], the inhibition was -0.9%.
With `COc1ccccc1CNC(=O)c1ccc2nc(-c3ccco3)c(-c3ccco3)nc2c1`, the Activity in test [1] is -17.7%. Further, the inhibition in test [2] came to 29.5%.
In the case of `c1ccc(-c2nc3ccccc3nc2-c2ccccn2)nc1`, in test [3], the Activity was 2.3%. Moreover, the inhibition in test [2] was -3.1%.
In the case of `COc1ccc2nc(-c3ccccc3OC)c(-c3ccccc3OC)nc2c1`, the Activity in test [1] was -5%. In addition, the inhibition in test [2] worked out at 4.4%.
As to `COc1ccc2nc(-c3ccco3)c(-c3ccco3)nc2c1`, the Activity in test [3] was -3.2%. For the same molecule, in test [2], the inhibition was 54.3%.
Turning to `O=C(O)c1ccc2nc(-c3ccc(O)cc3)c(-c3ccc(O)cc3)nc2c1`, the Activity in test [1] was -7.7%. Moreover, the inhibition in test [2] amounted to 13.3%.
The like results for `COc1cccc(-c2nc3ccccc3nc2-c2cccc(OC)c2)c1` were, in that order, -6% and 1.4%.
Regarding `COc1ccc(CNC(=O)c2ccc3nc(-c4ccco4)c(-c4ccco4)nc3c2)cc1OC`, the Activity in test [3] stood at 5.6%. In addition, in test [2], the inhibition came out at 39.5%.
Take `COc1cccc(-c2nc3ccc(OC)cc3nc2-c2cccc(OC)c2)c1`: the Activity in test [1] is -8.4%. Further, the inhibition in test [2] is 7.2%.
With `O=[N+]([O-])c1ccc2nc(-c3ccc(O)cc3)c(-c3ccc(O)cc3)nc2c1`, in test [1], the Activity is -32%. In test [2], the inhibition came out at 19.5%.
For `O=[N+]([O-])c1ccc2nc(-c3ccccn3)c(-c3ccccn3)nc2c1`, in that order: -5.6% and 7.8%.
Consider `Oc1cccc(-c2nc3ccc(O)cc3nc2-c2cccc(O)c2)c1`, for which, in test [3], the Activity was 18.2%. The inhibition in test [2] amounted to 25%.
In the case of `c1coc(-c2nc3ccccc3nc2-c2ccco2)c1`, the Activity in test [1] was -23.7%. Besides, in test [2], the inhibition was determined as 7.3%.
For `COc1ccccc1-c1nc2ccc([N+](=O)[O-])cc2nc1-c1ccccc1OC`, in that order: -3.7% and 6.7%.
As to `COc1cccc(-c2nc3ccc([N+](=O)[O-])cc3nc2-c2cccc(OC)c2)c1`, the Activity in test [3] came out at 1.9%. The inhibition in test [2] was 1.5%.
For `Oc1ccc(-c2nc3ccccc3nc2-c2ccc(O)cc2)cc1`, in that order: 8.5% and 10.2%.
Turning to `COc1ccc(-c2nc3ccc([N+](=O)[O-])cc3nc2-c2ccc(OC)cc2)cc1`, the Activity in test [3] turned out to be 113%.
Regarding `COc1ccc(-c2nc3ccc(OC)cc3nc2-c2ccc(OC)cc2)cc1`, the Activity in test [3] was found to be 5.7%. Besides, the inhibition in test [2] was found to be 1.8%.
Consider `O=C(O)c1ccc2nc(-c3cccc(O)c3)c(-c3cccc(O)c3)nc2c1`, for which the Activity in test [3] was -3.4%. In test [2], the inhibition turned out to be 28.7%.
On to `COc1cc(CNC(=O)c2ccc3nc(-c4ccco4)c(-c4ccco4)nc3c2)cc(OC)c1OC`, for which, in test [1], the Activity is -4.7%. Further, the inhibition in test [2] is 53.6%.
For `O=C(NCc1cccc(F)c1)c1ccc2nc(-c3ccco3)c(-c3ccco3)nc2c1`, in that order: -11.6% and 13.6%.
The like results for `COc1ccccc1-c1nc2ccc(C(=O)O)cc2nc1-c1ccccc1OC` were, in that order, -2.5% and 2.8%.
The like results for `O=[N+]([O-])c1ccc2nc(-c3cccc(O)c3)c(-c3cccc(O)c3)nc2c1` were, in that order, -15.8% and 42.8%.
With `Oc1cccc(-c2nc3ccccc3nc2-c2cccc(O)c2)c1`, the Activity in test [1] was -4.8%. Besides, the inhibition in test [2] was determined as 10.9%.
As for `O=[N+]([O-])c1ccc2nc(-c3ccco3)c(-c3ccco3)nc2c1`, the Activity in test [3] is 25.9%. Further, the inhibition in test [2] came out at 25.5%.
For `O=C(NCc1ccc(F)cc1)c1ccc2nc(-c3ccco3)c(-c3ccco3)nc2c1`, in that order: 6.3% and 49%.
For `Oc1ccc2nc(-c3ccccc3O)c(-c3ccccc3O)nc2c1`, in that order: 0.9% and 10.9%.
For `COC(=O)c1ccc(CNC(=O)c2ccc3nc(-c4ccco4)c(-c4ccco4)nc3c2)cc1`, in that order: 8.8% and 47.9%.
